Measurements from ChEMBL document CHEMBL3352483, “Synthesis, structure-activity relationships and biological evaluation of barbigerone analogues as anti-proliferative and anti-angiogenesis agents” (Bioorg Med Chem Lett, 2014).

Columns and labels:
HepG2 = assay: Antiproliferative activity against human HepG2 cells after 24 hrs by MTT assay; assay type: functional, cell-based; settings: HepG2, 24 h
Procedure, shortened: (§1)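 MTT proliferation assay on HUVECs and on HepG2, A375, U251, B16 and HCT116 cells. Results reported as IC50.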

A-375 = assay: Antiproliferative activity against human A375 cells after 24 hrs by MTT assay; assay type: functional, cell-based; settings: A-375, 24 h; procedure, shortened: as §1
U-251 = assay: Antiproliferative activity against human U251 cells after 24 hrs by MTT assay; assay type: functional, cell-based; settings: U-251, 24 h; procedure, shortened: as §1
B16 = assay: Antiproliferative activity against mouse B16 cells after 24 hrs by MTT assay; assay type: functional, cell-based; settings: B16, 24 h; procedure, shortened: as §1
[1] = Antiproliferative activity against human HCT116 cells after 24 hrs by MTT assay; assay type: functional, cell-based; settings: HCT-116, 24 h; procedure, shortened: as §1
HUVEC [2] = assay: Antiproliferative activity against HUVEC after 24 hrs by MTT assay; assay type: functional, cell-based; settings: Homo sapiens; procedure, shortened: as §1
Danio rerio = species: Danio rerio; assay: Antiangiogenic activity in Flk-1-GFP transgenic zebrafish embryo after 24 hrs; assay type: functional, organism-based
Procedure, shortened: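 Zebrafish embryos exposed to compound at 1.25 or 2.5 μM, or to vehicle, for 24 h. Read-out is formation of the subintestinal vessel (SIV) basket-like structure, compared with vehicle-treated embryos.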

HUVEC [3] = assay: Antimigratory activity in HUVEC assessed as migration into wound area at 0.5 uM after 24 hrs relative to vehicle treated control; assay type: functional, Homo sapiens
Procedure, shortened: (§2)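 Wound-healing assay. HUVEC monolayers scratched with a pipette, then treated with vehicle or the indicated compound concentrations. Photographs taken at 0 h and 24 h at 50×, and migration rate into the wound calculated. Mean ± SD from three independent experiments.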

HUVEC [4] = assay: Antimigratory activity in HUVEC assessed as migration into wound area at 1 uM after 24 hrs relative to vehicle treated control; assay type: functional, Homo sapiens; procedure, shortened: as §2
HUVEC [5] = assay: Antiangiogenic activity against HUVEC assessed as inhibition of capillary-like tube formation at 1 uM after 8 hrs by Matrigel assay relative to control; assay type: functional; settings: Homo sapiens
Procedure, shortened: (§3)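 HUVECs (1 × 10^4 cells) suspended in EBM-2 with vehicle or compound at 1.0 or 5.0 μM and plated on Matrigel. Incubated 8 h at 37 °C. Capillary networks photographed at 100× and quantified. Inhibition of tube-like structure formation expressed relative to vehicle group.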

HUVEC [6] = assay: Antiangiogenic activity against HUVEC assessed as inhibition of capillary-like tube formation at 5 uM after 8 hrs by Matrigel assay relative to control; assay type: functional; settings: Homo sapiens; procedure, shortened: as §3

| Structure (SMILES) | IC50 (HepG2) [µM] | IC50 (A-375) [µM] | IC50 (U-251) [µM] | IC50 (B16) [µM] | IC50 [1] [µM] | IC50 (HUVEC [2]) [µM] | inhibition (Danio rerio) | Activity (HUVEC [3]) [%] | Activity (HUVEC [4]) [%] | inhibition at 1 µM (HUVEC [5]) [%] | inhibition at 5 µM (HUVEC [6]) [%] |
| --- | --- | --- | --- | --- | --- | --- | --- | --- | --- | --- | --- |
| COc1cc(OC)c(-c2coc3c4c(ccc3c2=O)OC(C)(C)C=C4)cc1OC | 1.77 | 1.85 | 4.1 | 1.23 | 2.36 | 7.45 | Dose-dependent effect | 74.26 | 1.65 | 23.7 | 65.4 |
| COc1cc(OC)c(-c2coc3cc(OCC=C(C)C)ccc3c2=O)cc1OC | 0.28 | 1.58 | 3.5 | 1.09 | 0.68 | 3.8 | Dose-dependent effect | 35.36 | 8.45 | 78.2 | 88.3 |
| COc1cc(OC)c(-c2coc3cc(OCc4ccccc4C#N)ccc3c2=O)cc1OC | > 10 | 0.99 | 0.98 | 2.14 | > 10 | > 10 |  |  |  |  |  |
| COc1cc(OC)c(-c2coc3cc(OCCN4CCOCC4)ccc3c2=O)cc1OC | > 10 | > 10 | > 10 | > 10 | > 10 | > 10 |  |  |  |  |  |
